Source: the RNAGym collection of RNA variant scans (doi:10.1126/science.aae0568)
Fewer inactive variants are shown than the library holds.

B1: tRNA (parent)
chain: GUUCCGUUGGCGUAAUGGUAACGCGUCUCCCUCCUAAGGAGAAGACUGCGGGUUCGAGUCCCGUACGGAACG

Variants of: B1
Assay: yeast fitness relative to wild type (ratio to wild type); higher = fitter; tRNA-Arg(CCU), competitive growth, 37 C, YPD
Method in brief: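 Variants of the tRNA-Arg(CCU) gene, chemically synthesised with a 3% per-site mutation rate at 69 sites, were placed at the native genomic locus in Saccharomyces cerevisiae. The pooled strains were competed in YPD at 37°C for 24 hours in six parallel replicates. Gene amplicons from the start population and from each end population were read by 100-nucleotide paired-end sequencing. Darwinian fitness relative to wild type came from changes in genotype frequencies; genotypes needed ≥ 100 starting reads, and estimates < 0.5 were set to 0.5.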

Going from G9A U64C to G9C, the yeast fitness falls from 0.985 to 0.853.

Compared with G9C A14C A57G, G9C A14C C22G G52A U53A is higher in yeast fitness: at most 0.5 for the first, 0.503 for the second.

Going from G9C A14C G18A G44C A57C to G9C A14C G44C A57C, the yeast fitness rises from at most 0.5 to 0.573.

G9C A14C G44C A57U and G9C A14C G44C U64G A70C cannot be ordered by yeast fitness: at most 0.5 for the first, at most 0.5 for the second.

First: G9C A14G A43C
Second: G9C A14G A70G
The yeast fitness of the first is lower: at most 0.5 for the first, 0.746 for the second.

G9C A14G C49G and G9C A14G C62U G63C A70C cannot be ordered by yeast fitness: at most 0.5 for the first, at most 0.5 for the second.

G9C A14G G67A and G9C A14G U26A U32G cannot be ordered by yeast fitness: at most 0.5 for the first, at most 0.5 for the second.

Going from G9C A14G U47C to G9C A14U, the yeast fitness rises from at most 0.5 to 0.509.

First: G9C A14U A21C
Second: G9C A14U A45U C49G C55G G67C
The yeast fitness of the first is higher: 0.61 for the first, at most 0.5 for the second.

G9C A14U A69G and G9C A14U C24G U35G C61G G68C cannot be ordered by yeast fitness: at most 0.5 for the first, at most 0.5 for the second.

Compared with G9C A14U C62G, G9C A14U G50C is higher in yeast fitness: at most 0.5 for the first, 0.682 for the second.

Compared with G9C A14U U28C U35G, G9C A15C is lower in yeast fitness: 0.623 for the first, 0.609 for the second.

Going from G9C A15C A36U A43U to G9C A15C A45C C49U C62G C66U, the yeast fitness falls from 0.738 to 0.591.

First: G9C A15C C31G A40G A43U
Second: G9C A15C C46U
The yeast fitness of the first is lower: at most 0.5 for the first, 0.592 for the second.

G9C A15C U16A A70C and G9C A15C U35C U59A G63A cannot be ordered by yeast fitness: at most 0.5 for the first, at most 0.5 for the second.

G9C A15C U53C C55G and G9C A15G A21G G48A C49G C60A cannot be ordered by yeast fitness: at most 0.5 for the first, at most 0.5 for the second.

G9C A15G C27A C31G C61U and G9C A15G C33U A36C G39C C46G G51C cannot be ordered by yeast fitness: at most 0.5 for the first, at most 0.5 for the second.

G9C A15G C49A A69U and G9C A15G G17A C27A C31G G50A cannot be ordered by yeast fitness: at most 0.5 for the first, at most 0.5 for the second.

Going from G9C A15U to G9C A15U A21C C29A, the yeast fitness rises from 0.603 to 0.773.

G9C A15U G17A A37U A45C and G9C A15U U28G C66A cannot be ordered by yeast fitness: at most 0.5 for the first, at most 0.5 for the second.

First: G9C A20C A45G C46G G50A
Second: G9C A20C C31A A57C C66A A69U
The yeast fitness of the first is lower: at most 0.5 for the first, 0.572 for the second.

G9C A20G G50C and G9C A20G U26C cannot be ordered by yeast fitness: at most 0.5 for the first, at most 0.5 for the second.

First: G9C A20G U35C A36G U59A C66G
Second: G9C A20U C27G C49U
The yeast fitness of the first is lower: at most 0.5 for the first, 0.55 for the second.

G9C A20U U28A A42U G48A and G9C A20U U28A C62U cannot be ordered by yeast fitness: at most 0.5 for the first, at most 0.5 for the second.

Compared with G9C A20U U47C, G9C A21C is higher in yeast fitness: at most 0.5 for the first, 0.652 for the second.

First: G9C A21C A57G
Second: G9C A21G
The yeast fitness of the first is lower: at most 0.5 for the first, 0.669 for the second.

Going from G9C A21U to G9C A21U C27U, the yeast fitness falls from 0.509 to at most 0.5.

First: G9C A21U C31G A40C C62U U64C
Second: G9C A21U C66A
The yeast fitness of the first is lower: 0.518 for the first, 0.585 for the second.

Going from G9C A36C A37G U64C to G9C A36C C55A, the yeast fitness rises from at most 0.5 to 0.525.

Going from G9C A36C C55U to G9C A36C C61A, the yeast fitness rises from at most 0.5 to 0.616.

First: G9C A36G
Second: G9C A36G A70G
The yeast fitness of the first is higher: 0.691 for the first, at most 0.5 for the second.

Compared with G9C A36G C62U, G9C A36U is higher in yeast fitness: at most 0.5 for the first, 0.618 for the second.

G9C A36U A40U G44A G63A A69C and G9C A37C C46U U53A cannot be ordered by yeast fitness: at most 0.5 for the first, at most 0.5 for the second.

First: G9C A37G
Second: G9C A37G C55G C60G
The yeast fitness of the first is higher: 0.623 for the first, 0.524 for the second.

G9C A37G G41A and G9C A37G G41A C61G cannot be ordered by yeast fitness: at most 0.5 for the first, at most 0.5 for the second.

Compared with G9C A40C G51C U64C, G9C A40G A42G A57U is lower in yeast fitness: 0.79 for the first, at most 0.5 for the second.

Going from G9C A40U to G9C A40U A65C, the yeast fitness falls from 0.756 to 0.531.

Going from G9C A40U C46U to G9C A42C, the yeast fitness rises from 0.511 to 0.684.

Going from G9C A42C A69C to G9C A42C C49G G68A, the yeast fitness falls from 0.564 to at most 0.5.

First: G9C A42C G68C
Second: G9C A42G A57U
The yeast fitness of the first is higher: 0.542 for the first, 0.521 for the second.

G9C A42G G52A and G9C A42U C61U U64A A69G cannot be ordered by yeast fitness: at most 0.5 for the first, at most 0.5 for the second.

Compared with G9C A42U U54C, G9C A43C is higher in yeast fitness: at most 0.5 for the first, 0.58 for the second.
